# Laboratory results taken from ChEMBL document CHEMBL1152280 (J Med Chem, 2008).
# Where a SMILES comes first, the peptide text is derived from it. [ ]: non-standard residue; d: D form. Leu(5,5,5,5',5',5'-F6) = N[C@@H](CC(C(F)(F)F)C(F)(F)F)C(=O)O
# Legend:
# [1] = species: Mus musculus; assay: Toxicity in C57BL/6 mouse assessed as effect on body weight after 5 days; assay type: organism-based; details: in vivo, 120 h
# [2] = Stability in presence of DPP4 assessed as peptide degradation after 24 hrs by HPLC; assay type: ADME
# Outline: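 Peptides (10 μM) incubated with DPP IV (20 units/L, activity calibrated on Gly-Pro-p-nitroanilide at 410 nm) in 50 mM Tris·HCl, 1 mM EDTA, pH 7.6, 37 °C, sampled over 200 min and up to 24 h. Samples were quenched in 0.2% TFA and run on C18 RP-HPLC (CH3CN/H2O/0.1% TFA, 230 nm). First-order k was fitted from ln[A] versus time, and fragments were identified by ESI-MS.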
SMILES,Activity [1],Stability [2]
CC[C@H](C)[C@H](NC(=O)[C@H](Cc1ccccc1)NC(=O)[C@H](CCC(=O)O)NC(=O)[C@H](CCCCN)NC(=O)[C@H](C)NC(=O)[C@H](C)NC(=O)[C@H](CCC(N)=O)NC(=O)CNC(=O)[C@H](CCC(=O)O)NC(=O)[C@H](CC(C)C)NC(=O)[C@H](Cc1ccc(O)cc1)NC(=O)[C@H](CO)NC(=O)[C@H](CO)NC(=O)[C@@H](NC(=O)[C@H](CC(=O)O)NC(=O)[C@H](CO)NC(=O)[C@@H](NC(=O)[C@H](Cc1ccccc1)NC(=O)[C@@H](NC(=O)CNC(=O)[C@H](CC(C(F)(F)F)C(F)(F)F)NC(=O)[C@H](CC(C(F)(F)F)C(F)(F)F)NC(=O)[C@@H](N)Cc1cnc[nH]1)[C@@H](C)O)[C@@H](C)O)C(C)C)C(=O)N[C@@H](C)C(=O)N[C@@H](Cc1c[nH]c2ccccc12)C(=O)N[C@@H](CC(C)C)C(=O)N[C@H](C(=O)N[C@@H](CCCCN)C(=O)NCC(=O)N[C@@H](CCCNC(=N)N)C(N)=O)C(C)C,Non-toxic,Stable
CC[C@H](C)[C@H](NC(=O)[C@H](CC(C(F)(F)F)C(F)(F)F)NC(=O)[C@H](CCC(=O)O)NC(=O)[C@H](CCCCN)NC(=O)[C@H](C)NC(=O)[C@H](C)NC(=O)[C@H](CCC(N)=O)NC(=O)CNC(=O)[C@H](CCC(=O)O)NC(=O)[C@H](CC(C)C)NC(=O)[C@H](Cc1ccc(O)cc1)NC(=O)[C@H](CO)NC(=O)[C@H](CO)NC(=O)[C@@H](NC(=O)[C@H](CC(=O)O)NC(=O)[C@H](CO)NC(=O)[C@@H](NC(=O)[C@H](Cc1ccccc1)NC(=O)[C@@H](NC(=O)CNC(=O)[C@H](CCC(=O)O)NC(=O)[C@H](C)NC(=O)[C@@H](N)Cc1cnc[nH]1)[C@@H](C)O)[C@@H](C)O)C(C)C)C(=O)N[C@@H](C)C(=O)N[C@@H](Cc1c[nH]c2ccccc12)C(=O)N[C@@H](CC(C)C)C(=O)N[C@H](C(=O)N[C@@H](CCCCN)C(=O)NCC(=O)N[C@@H](CCCN=C(N)N)C(=O)O)C(C)C,Non-toxic,
CC(C)C[C@H](NC(=O)[C@H](Cc1ccc(O)cc1)NC(=O)[C@H](CO)NC(=O)[C@H](CO)NC(=O)[C@@H](NC(=O)[C@H](CC(=O)O)NC(=O)[C@H](CO)NC(=O)[C@@H](NC(=O)[C@H](Cc1ccccc1)NC(=O)[C@@H](NC(=O)CNC(=O)[C@H](CCC(=O)O)NC(=O)[C@H](C)NC(=O)[C@@H](N)Cc1cnc[nH]1)[C@@H](C)O)[C@@H](C)O)C(C)C)C(=O)N[C@@H](CCC(=O)O)C(=O)NCC(=O)N[C@@H](CCC(N)=O)C(=O)N[C@@H](C)C(=O)N[C@@H](C)C(=O)N[C@@H](CCCCN)C(=O)N[C@@H](CCC(=O)O)C(=O)N[C@@H](Cc1ccccc1)C(=O)N[C@@H](CC(C(F)(F)F)C(F)(F)F)C(=O)N[C@@H](C)C(=O)N[C@@H](Cc1c[nH]c2ccccc12)C(=O)N[C@@H](CC(C)C)C(=O)N[C@H](C(=O)N[C@@H](CCCCN)C(=O)NCC(=O)N[C@@H](CCCNC(=N)N)C(N)=O)C(C)C,Non-toxic,
CC[C@H](C)[C@H](NC(=O)[C@H](Cc1ccccc1)NC(=O)[C@H](CCC(=O)O)NC(=O)[C@H](CCCCN)NC(=O)[C@H](C)NC(=O)[C@H](C)NC(=O)[C@H](CCC(N)=O)NC(=O)CNC(=O)[C@H](CCC(=O)O)NC(=O)[C@H](CC(C)C)NC(=O)[C@H](Cc1ccc(O)cc1)NC(=O)[C@H](CO)NC(=O)[C@H](CO)NC(=O)[C@@H](NC(=O)[C@H](CC(=O)O)NC(=O)[C@H](CO)NC(=O)[C@@H](NC(=O)[C@H](Cc1ccccc1)NC(=O)[C@@H](NC(=O)CNC(=O)[C@H](CCC(=O)O)NC(=O)[C@H](CC(C(F)(F)F)C(F)(F)F)NC(=O)[C@@H](N)Cc1cnc[nH]1)[C@@H](C)O)[C@@H](C)O)C(C)C)C(=O)N[C@@H](C)C(=O)N[C@@H](Cc1c[nH]c2ccccc12)C(=O)N[C@@H](CC(C)C)C(=O)N[C@H](C(=O)N[C@@H](CCCCN)C(=O)NCC(=O)N[C@@H](CCCNC(=N)N)C(N)=O)C(C)C,Non-toxic,Stable
CC[C@H](C)[C@H](NC(=O)[C@H](Cc1ccccc1)NC(=O)[C@H](CCC(=O)O)NC(=O)[C@H](CCCCN)NC(=O)[C@H](C)NC(=O)[C@H](C)NC(=O)[C@H](CCC(N)=O)NC(=O)CNC(=O)[C@H](CCC(=O)O)NC(=O)[C@H](CC(C)C)NC(=O)[C@H](Cc1ccc(O)cc1)NC(=O)[C@H](CO)NC(=O)[C@H](CO)NC(=O)[C@@H](NC(=O)[C@H](CC(=O)O)NC(=O)[C@H](CO)NC(=O)[C@@H](NC(=O)[C@H](Cc1ccccc1)NC(=O)[C@@H](NC(=O)CNC(=O)[C@H](CCC(=O)O)NC(=O)[C@H](C)NC(=O)[C@@H](N)Cc1cnc[nH]1)[C@@H](C)O)[C@@H](C)O)C(C)C)C(=O)N[C@@H](C)C(=O)N[C@@H](Cc1c[nH]c2ccccc12)C(=O)N[C@@H](CC(C(F)(F)F)C(F)(F)F)C(=O)N[C@H](C(=O)N[C@@H](CCCCN)C(=O)NCC(=O)N[C@@H](CCCNC(=N)N)C(N)=O)C(C)C,Non-toxic,
CC[C@H](C)[C@H](NC(=O)[C@H](Cc1ccccc1)NC(=O)[C@H](CCC(=O)O)NC(=O)[C@H](CCCCN)NC(=O)[C@H](C)NC(=O)[C@H](C)NC(=O)[C@H](CCC(N)=O)NC(=O)CNC(=O)[C@H](CCC(=O)O)NC(=O)[C@H](CC(C)C)NC(=O)[C@H](Cc1ccc(O)cc1)NC(=O)[C@H](CO)NC(=O)[C@H](CO)NC(=O)[C@@H](NC(=O)[C@H](CC(=O)O)NC(=O)[C@H](CO)NC(=O)[C@@H](NC(=O)[C@H](Cc1ccccc1)NC(=O)[C@@H](NC(=O)[C@H](CC(C(F)(F)F)C(F)(F)F)NC(=O)[C@H](CCC(=O)O)NC(=O)[C@H](C)NC(=O)[C@@H](N)Cc1cnc[nH]1)[C@@H](C)O)[C@@H](C)O)C(C)C)C(=O)N[C@@H](C)C(=O)N[C@@H](Cc1c[nH]c2ccccc12)C(=O)N[C@@H](CC(C)C)C(=O)N[C@H](C(=O)N[C@@H](CCCCN)C(=O)NCC(=O)N[C@@H](CCCN=C(N)N)C(N)=O)C(C)C,Non-toxic,
"CC[C@H](C)[C@H](NC(=O)[C@H](Cc1ccccc1)NC(=O)[C@H](CCC(=O)O)NC(=O)[C@H](CCCCN)NC(=O)[C@H](C)NC(=O)[C@H](C)NC(=O)[C@H](CCC(N)=O)NC(=O)CNC(=O)[C@H](CCC(=O)O)NC(=O)CNC(=O)[C@H](CC(C)C)NC(=O)[C@H](Cc1ccc(O)cc1)NC(=O)[C@H](CO)NC(=O)[C@H](CO)NC(=O)[C@@H](NC(=O)[C@H](CC(=O)O)NC(=O)[C@H](CO)NC(=O)[C@@H](NC(=O)[C@H](Cc1ccccc1)NC(=O)[C@@H](NC(=O)CNC(=O)[C@H](CC(C(F)(F)F)C(F)(F)F)NC(=O)[C@H](C)NC(=O)[C@@H](N)Cc1cnc[nH]1)[C@@H](C)O)[C@@H](C)O)C(C)C)C(=O)N[C@@H](C)C(=O)N[C@@H](Cc1c[nH]c2ccccc12)C(=O)N[C@@H](CC(C)C)C(=O)N[C@H](C(=O)N[C@@H](CCCCN)C(=O)NCC(=O)N[C@@H](CCCNC(=N)N)C(N)=O)C(C)C (H-HA[Leu(5,5,5,5',5',5'-F6)]GTFTSDVSSYLGEGQAAKEFIAWLVKGR-NH2)",Non-toxic,
